Only some compounds are listed: those with a hit (about 2.9% of all), similar ones and a draw of the others.
SENP8 block-1: SENP8 (human) protease inhibition | recombinant SENP8, Nedd8 substrate fluorescence | Q96LD8 | 360,000 compounds, 0.64% hits | inhibition, % at 20 µM; in the data active = inhibition mostly above about 40%, no sharp cut-off; inactive = mostly below about 27%
Target sequence (Q96LD8 whole entry, looked up): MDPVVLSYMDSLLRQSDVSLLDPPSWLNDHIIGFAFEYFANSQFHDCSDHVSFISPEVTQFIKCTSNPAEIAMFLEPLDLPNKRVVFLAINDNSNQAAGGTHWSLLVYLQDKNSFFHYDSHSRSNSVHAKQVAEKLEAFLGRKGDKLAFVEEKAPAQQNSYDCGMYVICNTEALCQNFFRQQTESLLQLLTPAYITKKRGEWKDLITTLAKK
SENP6 block: SENP6 protease inhibition; Recombinant SENP6 catalytic domain, aminoluciferin luminescence; Q9GZR1; inhibition, % at 10 µM; 330,000 compounds, 1.8% hits;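 active = inhibition above about 50% at the single tested dose, limit read from the data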
SENP7 inh: SENP7 protease inhibition | inhibition, % at 5 µM | recombinant SENP7, Z-RLRGG-aminoluciferin luminescence, 40 min | AID 434973 | 330,000 compounds, 1.5% hits;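 active = inhibition above about 50% at the single test dose, limit read from the data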
SENP8 block-2: blocks the human protease SENP8 | Q96LD8 | purified SENP8, Z-RLRGG-aminoluciferin cleavage, luminescence | inhibition, % at 10 µM | 330,000 compounds, 1.2% hits; in the data active = inhibition above about 50%
SENP1 FRET inh: inhibitors of human SENP1 SUMO protease catalytic domain; Q9P0U3; recombinant SENP1 catalytic domain, CyPet-SUMO1-YPet FRET cleavage; inhibition, % at 10 µM; 360,000 compounds, 0.21% hits; AID 624204;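 active = inhibition at least 30% at 10 µM, raw YFP signal under a set limit, fluorescence ratio 0.5 to 1.5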
Target sequence (Q9P0U3 419-644 limits assumed): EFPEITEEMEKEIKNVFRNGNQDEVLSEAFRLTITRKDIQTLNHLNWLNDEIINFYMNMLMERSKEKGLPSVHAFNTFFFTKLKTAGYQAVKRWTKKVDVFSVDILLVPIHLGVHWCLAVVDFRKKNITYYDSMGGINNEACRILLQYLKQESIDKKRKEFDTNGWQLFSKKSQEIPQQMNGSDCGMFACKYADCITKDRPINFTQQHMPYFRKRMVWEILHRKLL
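Controls: no-enzyme wells low, DMSO-plus-enzyme wells high control. Test system: human recombinant His6-tagged SENP1 catalytic domain enzyme. Reagent: SFCypet-SUMO1-SFYpet FRET protein substrate, 25 nM final. Doses: one dose per compound, 10 µM, 0.5% DMSO. Detection: FRET, CFP and YFP emission. Timing: 50 min reaction at room temperature.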
HSP90 inh: inhibitors of HSP90 luciferase refolding in rabbit reticulocyte lysate | 290,000 compounds, 0.91% hits | inhibition, % at 5.6 µM | AID 1789 | luciferase refolding luminescence, 3 h;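 active = inhibition above the screen-wide mean plus 3 SD, computed separately per campaign, cut at about 16% in these data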;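 also: inhibitors lower the luminescence because luciferase stays unfolded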
HSP90 confirm: confirmation of HSP90 inhibitors | shares compounds with HSP90 inh | inhibition, % at 5.9 µM | rabbit reticulocyte lysate, luciferase refolding luminescence, 3 h | 2,300 compounds, 64% hits; in the data active = inhibition above about 18%
luciferase ctr: firefly luciferase inhibition, HSP90 counter-screen; shares compounds with HSP90 inh; purified native firefly luciferase, luminescence; inhibition, % at 5.9 µM; 2,300 compounds, 48% hits; AID 1847;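 active = inhibition above the mean inhibition of all tested sample wells plus 3 SD, cut at about 10% in these data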
SENP8 conf: confirmation of human SENP8 protease inhibitors; shares compounds with SENP7 inh; Recombinant SENP8, Z-RLRGG-aminoluciferin luminescence, 60 min; inhibition, % at 12.5 µM; 6,200 compounds, 40% hits;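 active = mean inhibition across replicates above about 50%, limit read from the data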
SENP6 confirm: confirmation of human SENP6 protease inhibitors; 6,200 compounds, 58% hits; inhibition, % at 12.5 µM; AID 488915; recombinant SENP6, Z-RLRGG-aminoluciferin luminescence; shares compounds with SENP7 inh
SENP7 confirm: human SENP7 inhibition, confirmed. shares compounds with SENP7 inh. recombinant SENP7, Z-RLRGG-aminoluciferin luminescence, 40 min. inhibition, % at 12.5 µM. 6,200 compounds, 69% hits
Casp3 select: caspase-3 inhibition (SENP selectivity assay); 6,200 compounds, 60% hits; shares compounds with SENP7 inh; AID 488918; inhibition, % at 12.5 µM; purified caspase-3, Z-DEVD-aminoluciferin luminescence, 60 min;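 active = mean inhibition above about 50%, limit read from the data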
Target sequence (P42574 28-227 limits assumed): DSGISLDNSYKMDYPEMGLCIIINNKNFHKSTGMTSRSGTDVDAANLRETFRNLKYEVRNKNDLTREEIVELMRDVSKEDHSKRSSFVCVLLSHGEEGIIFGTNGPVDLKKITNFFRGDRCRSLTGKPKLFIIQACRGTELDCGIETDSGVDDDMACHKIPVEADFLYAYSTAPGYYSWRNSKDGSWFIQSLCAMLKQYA
Luc interf: luminescence interference (SENP counter-screen); shares compounds with SENP7 inh; Pre-incubated SENP8/Z-RLRGG-aminoluciferin, luciferase luminescence interference; inhibition, % at 12.5 µM; 6,200 compounds, 39% hits;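 active = mean inhibition above about 50% when retested at one dose, limit read from the data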
Large screens that a line does not name were inactive (follow-up assays come after a bar, where shown).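 The calls were made as follows, unless noted: active = mean inhibition above about 50% in the one-dose retest (limit read from the data); inactive = the rest.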

Cc1ccc(/C(N)=N/OC(=O)c2ccc(F)cc2)cc1	SENP7 inh 61 | SENP8 conf inactive | SENP6 confirm inactive | SENP7 confirm 69 | Casp3 select 62 | Luc interf inactive
O=C(Nc1ccc2c(c1)OCO2)c1cccc(F)c1	SENP6 block 79, SENP7 inh 76 | SENP8 conf 54 | SENP6 confirm 54 | SENP7 confirm 87 | Casp3 select 82 | Luc interf 70
CC12CCC(=O)N1C(C(=O)Nc1cccc(S(=O)(=O)N3CCCCCC3)c1)CS2 (centres undefined)	none (no result: HSP90 inh)
N#C/C(=N\Nc1ccc(Cl)c(Cl)c1)C(=O)C1CC1	SENP6 block 96, SENP7 inh 77, SENP8 block-2 93 | SENP8 conf 92 | SENP6 confirm 98 | SENP7 confirm 100 | Casp3 select 87 | Luc interf inactive
O=Cc1ccc(-c2nc3ccccc3s2)o1	SENP6 block 63, SENP7 inh 80, SENP8 block-2 70 | SENP8 conf inactive | SENP6 confirm 70 | SENP7 confirm 87 | Casp3 select 82 | Luc interf inactive
Cc1cc(/C(N)=N/OC(=O)c2ccccc2Cl)no1	SENP6 block 81.2, SENP7 inh 88.0, SENP8 block-2 76.9, HSP90 inh 24.8 | HSP90 confirm 19.2 | luciferase ctr 48.8 | SENP8 conf 84.8 | SENP6 confirm 83.6 | SENP7 confirm 97.3 | Casp3 select 93.3 | Luc interf 85.5
Cc1ccc(O)c(C(=O)c2cc(C#N)c(=O)n(-c3c(C)n(C)n(-c4ccccc4)c3=O)c2)c1	none
CN1CCc2cc3c(c4c2[C@H]1[C@H](O)c1ccccc1-4)OCO3	SENP6 block 59 | SENP8 conf inactive | SENP6 confirm 78 | SENP7 confirm 64 | Casp3 select 70 | Luc interf inactive
Cc1cccc(-c2cc3nc4c(c(N5CCOCC5)n3n2)CCCC4)c1	SENP6 block 65.2, SENP8 block-2 52.6, HSP90 inh 40.1 | HSP90 confirm 59.0 | luciferase ctr 58.2 | SENP8 conf 59.9 | SENP6 confirm 51.4 | SENP7 confirm inactive | Casp3 select inactive | Luc interf inactive
O=C(OCC(=O)N1CCCc2ccccc21)c1ccccc1OC(F)F	none (no result: HSP90 inh)
Cc1ccc2nc(NC(=O)c3ccccn3)sc2c1	SENP6 block 95.7, SENP7 inh 95.8, SENP8 block-2 94.9, HSP90 inh 60.8 | HSP90 confirm 93.7 | luciferase ctr 87.5 | SENP8 conf 58.5 | SENP6 confirm 81.1 | SENP7 confirm 92.6 | Casp3 select 84.4 | Luc interf inactive
CC(=O)Nc1ccc(NC(=O)CSc2ccc(-c3ccc(-n4ccnc4)cc3)nn2)cc1	none (no result: HSP90 inh)
CCCn1c(N)c(N(CCOC)C(=O)c2ccc(-c3ccc(Cl)cc3)o2)c(=O)[nH]c1=O	none (no result: HSP90 inh)
COc1cccc(-c2nnc(Nc3nc4c(F)cccc4s3)o2)c1	SENP6 block 90, SENP8 block-2 84 | SENP8 conf inactive | SENP6 confirm 84 | SENP7 confirm inactive | Casp3 select 60 | Luc interf 50
CSc1nc2ccc(NC(=O)C3=NNC(=O)CC3)cc2s1	none
O=c1[nH]c(-c2ccccc2)ncc1Oc1ccccc1	none (no result: HSP90 inh)
O=C1CC(c2ccco2)CC(O)=C1C=NCCN1CCNCC1 (centres undefined)	none
COc1ccc(-c2nc(C#N)c(N3CCCCC3)o2)cc1	none
CSc1ncccc1C(=O)N1CCN(S(=O)(=O)c2ccc3c(c2)OCCO3)CC1	none (no result: HSP90 inh)
CN(C)S(=O)(=O)c1ccc2nc(NC(=O)c3cccs3)sc2c1	SENP6 block 73, SENP7 inh 55 | SENP8 conf 77 | SENP6 confirm 74 | SENP7 confirm 90 | Casp3 select 72 | Luc interf 76
COc1ccc(C(=O)O/N=C(\N)c2ccccc2)c(OC)c1	SENP6 block 91.8, SENP7 inh 81.5, SENP8 block-2 82.0, HSP90 inh 50.8 | HSP90 confirm 36.7 | luciferase ctr 26.3 | SENP8 conf 76.0 | SENP6 confirm 69.3 | SENP7 confirm 89.4 | Casp3 select 84.7 | Luc interf 71.6
Cc1cccc(NCc2ccc(Br)cc2)n1	none
Nc1c(C(=O)Nc2cccc(F)c2)nnn1-c1ccc2c(c1)OCCO2	SENP7 inh 83 | SENP8 conf inactive | SENP6 confirm inactive | SENP7 confirm 94 | Casp3 select 69 | Luc interf inactive
O=C(Nc1ccccc1O)c1c(O)c2c([nH]c1=O)CCCC2	none
O=C(NOC(=O)c1c(F)cccc1Cl)c1ccc(Cl)c(Cl)c1	none
CCCOc1ccc(/C=N/Nc2ccccc2[N+](=O)[O-])c(O)c1	SENP6 block 96.4, SENP7 inh 99.2, SENP8 block-2 94.3 | SENP8 conf 57.8 | SENP6 confirm inactive | SENP7 confirm inactive | Casp3 select 77.5 | Luc interf inactive

Assay outcomes from PubChem BioAssay.
